Results: ChEMBL document CHEMBL1287760, “Optimization of purine-nitrile TbcatB inhibitors for use in vivo and evaluation of efficacy in murine models” (Bioorg Med Chem, 2010)
In brackets after ≈: the same amount, converted by molar mass. Activity calls are given as the source filed them. No cut-off for these calls is given here.

Legend:
Trypanosoma brucei [1] = assay: Antitrypanosomal activity against Trypanosoma brucei after 48 hrs; type: functional, organism-based
[2] = Permeability of the compound assessed as ratio of compound in acceptor chamber to amount of compound in donor chamber at pH 7.4 by PAMPA assay; type: ADME
[3] = Therapeutic index, ratio of EC50 for human cells to EC50 for Trypanosoma brucei; conditions: human cells versus Trypanosoma brucei, read-out: Ratio EC50
Method in brief: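 Index = EC50 against the most sensitive mammalian line (HEK 293, Hep G2, BJ, Raji) divided by EC50 against T.b. brucei.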

[4] = Half life in CD1 mouse liver microsomes by UPLC-MS analysis; type: ADME, Microsome; conditions: for half-life: CD1, mouse, liver microsomes
Method in brief: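 CD-1 female mouse liver microsomes in 0.1 M potassium phosphate pH 7.4 with EDTA and NADPH-regenerating solutions, 37 °C, shaken. Samples at 0, 0.5, 1 and 2 h quenched with cold acetonitrile containing caffeine internal standard. UPLC–MS (SIR) read-out. Log peak-area ratio versus time gives slope; k = −2.303 × slope, t1/2 = 0.693/k.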

[5] = Half life in CD1 mouse plasma by UPLC-MS analysis; type: ADME, cell-free
Method in brief: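 Half-life in mouse plasma measured at 37 °C.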

[6] = Aqueous solubility of compound in deionized water; type: physicochemical
Method in brief: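 Aqueous solubility measured in deionized water.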

[7] = Permeability of the compound assessed as ratio of compound in acceptor chamber to amount of compound in donor chamber at pH 3 by PAMPA assay; type: ADME
[8] = Toxicity in human erythrocyte assessed as hemolysis at 10 uM after 5 hrs; type: cell-based; conditions: erythrocytes, read-out: Activity
Method in brief: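 Human erythrocytes washed three times after spinning whole blood at 1000g for 5 min. Test compound at 10 µM final, 2% hematocrit. PBS negative control; 0.4% saponin dilution series as standard. After centrifugation, supernatant absorbance read at 414 nm and % hemolysis taken from the calibration curve. Triplicate.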

Mus musculus [9] = assay: Stability of the compound in po dosed mouse blood; type: ADME, organism-based; conditions: in vivo
Method in brief: (§1)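 Oral gavage of compound suspensions to female Balb/c mice; blood sampled retro-orbitally at 1, 2 and 4 h (one sample per mouse) and by cardiac puncture at 48 h. Parent compound and metabolites measured by UPLC–MS; metabolite identity assigned by MS/MS against a synthesized standard.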

BJ = assay: Cytotoxicity against human BJ cells after 72 hrs by alamar blue assay; type: cell-based
[10] = Chemical stability in phosphate buffered saline at pH 3 after 14 days; type: physicochemical; conditions: buffer, pH 3, 336 h
Method in brief: (§2)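 Stability in PBS (pH 3, 5 and 7.4) followed over 14 days for non-metabolic degradation.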

[11] = Chemical stability in phosphate buffered saline at pH 5 after 14 days; type: physicochemical; conditions: buffer, pH 5, 336 h; method in brief: as §2
[12] = Chemical stability in phosphate buffered saline at pH 7.4 after 14 days; type: physicochemical; conditions: buffer, pH 7.4, 336 h; method in brief: as §2
[13] = Chemical stability in dimethyl sulfoxide at pH 7.4 after 14 days; type: physicochemical; conditions: buffer, pH 7.4, 336 h
Method in brief: (§3)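 DMSO stability followed over 14 days for non-metabolic degradation.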

Raji = assay: Cytotoxicity against human Raji cells after 72 hrs by alamar blue assay; type: cell-based
HepG2 = assay: Cytotoxicity against human HepG2 cells after 72 hrs by alamar blue assay; type: cell-based; conditions: hepg2, 72 h
[14] = Chemical stability in dimethyl sulfoxide at pH 3 after 14 days; type: physicochemical; conditions: buffer, pH 3, 336 h; method in brief: as §3
HEK293 = assay: Cytotoxicity against human HEK293 cells after 72 hrs by alamar blue assay; type: cell-based; conditions: hek293, 72 h
[15] = Chemical stability in dimethyl sulfoxide at pH 5 after 14 days; type: physicochemical; conditions: buffer, pH 5, 336 h; method in brief: as §3
[16] = Permeability of the compound assessed as ratio of compound in acceptor chamber to amount of compound in donor chamber at pH 5 by PAMPA assay; type: ADME
Mus musculus [17] = assay: Stability of the compound in po dosed mouse blood assessed as 5-(2-cyano-6-(3,4-dichlorobenzylamino)-9H-purin-9-yl)pentanoic acid level after 1 hr; type: ADME, organism-based; conditions: in vivo; method in brief: as §1
Trypanosoma brucei [18] = assay: Antitrypanosomal activity against Trypanosoma brucei 221 infected in BALB/c mouse assessed as increase of mouse survival days at 200 mg/kg, po qd for 5 days relative to control; type: functional
Method in brief: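 Female Balb/C mice (10–12 weeks) infected on day 0 by IP injection of ~800 T.b. brucei 221 parasites (cultured in HMI-9 with 10% FBS and 10% Serum Plus, diluted to 8 × 10³ parasites/ml, 0.1 ml). Oral gavage of 200 mg/kg on days 0–4 in 20% ethanol/40% propylene glycol/10% PEG 400/30% PBS pH 7.4; vehicle controls. Mice were randomly assigned to groups. Parasitemia was counted by hemocytometer every third day from day 4. Survival days were recorded.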

[19] = Long term solid state stability of the compound at simulated tropical condition after 30 days; type: physicochemical; conditions: 720 h
Trypanosoma brucei [20] = assay: Antitrypanosomal activity against Trypanosoma brucei 221 infected in BALB/c mouse assessed as decrease of parasitemia at 200 mg/kg, po qd for 5 days measured on day 6; type: functional, organism-based; parameters: dose 200 mg/kg
[21] = Cmax in mouse plasma at 50 to 1000 mg/kg, po after 1 to 4 hrs
[22] = Cmax in mouse plasma at 200 mg/kg, po; type: ADME, organism-based; parameters: dose 200 mg/kg, route oral
Method in brief: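 Female Balb/c mice given oral gavage suspensions (20% ethanol/40% propylene glycol/10% PEG 400/30% PBS pH 7.4), 0.1 ml per 20 g, at 50–1000 mg/kg. Retro-orbital blood (0.1 ml, EDTA) taken from a different mouse at 1, 2, 4 h, some also at 8, 12, 24 h, plus a 48 h cardiac bleed. Plasma precipitated with 3 parts cold acetonitrile; concentration by UV/HPLC.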

Mus musculus [23] = assay: Toxicity in mouse assessed as transient darkening of the eyes at 2 to 8 mg/kg, iv measured after 30 seconds; type: organism-based; parameters: dose 2-8 mg/kg, route intravenous; conditions: in vivo, 0.5 min
Method in brief: (§4)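 Female Balb/c mice dosed by lateral tail-vein injection of solubilized compound at 2, 4 and 8 mg/kg (0.4–1.6 mg/ml solutions, 0.1 ml per 20 g). Observed by a modified Irwin functional observational battery (gait, alertness, respiration, piloerection, vasodilation, vocalization).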

[24] = Cmax in mouse plasma at 200 mg/kg, ip; type: ADME, organism-based; parameters: dose 200 mg/kg, route intraperitoneal
Mus musculus [25] = assay: Toxicity in mouse at 200 mg/kg, po qd for 10 days; type: organism-based; parameters: dose 200 mg/kg, route oral; conditions: in vivo, 240 h
Method in brief: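 Five female Balb/c mice given 200 mg/kg daily by oral gavage for 10 days and monitored to day 30. One mouse sent for CBC, serum chemistry and necropsy on day 10 and another on day 30. Functional observational battery used.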

Mus musculus [26] = assay: Toxicity in mouse assessed as decreased movement at 2 to 8 mg/kg, iv measured immediately after dosing; type: organism-based; parameters: dose 2-8 mg/kg, route intravenous; conditions: in vivo; method in brief: as §4
Mus musculus [27] = assay: Toxicity in mouse assessed as transient darkening of the eyes at 2 to 8 mg/kg, iv measured immediately after dosing; type: organism-based; parameters: dose 2-8 mg/kg, route intravenous; conditions: in vivo; method in brief: as §4
[28] = Toxicity in po dosed mouse assessed as maximum tolerated dosage; type: organism-based; conditions: in vivo
Method in brief: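 Female balb/c mice, 10–12 weeks, housed individually. Oral gavage in a four-stage escalation: vehicle, then 50, 100 and 200 mg/kg. Some groups went on to 400 and 1000 mg/kg. Dose volume 0.1 ml per 20 g. Twelve mice per compound. A modified Irwin FOB was run for 15 min after each dose and at 1–48 h (gait, alertness, respiration, piloerection, vasodilation, vocalization). Necropsy, CBC and serum chemistry were done at 48 h.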

[29] = test system: Trypanosoma brucei rhodesiense; assay: Antitrypanosomal activity against Trypanosoma brucei rhodesiense STIB900 infected in NMRI mouse assessed as increase of mouse survival time at 50 to 200 mg/kg, po qd
[30] = Ratio of plasma concentration mouse at 200 mg/kg, po to EC90 for Trypanosoma brucei; type: ADME, organism-based; parameters: dose 200 mg/kg, route oral; conditions: in vivo
Trypanosoma brucei [31] = assay: Antitrypanosomal activity against Trypanosoma brucei 221 infected in BALB/c mouse assessed as decrease of parasitemia at 200 mg/kg, po qd for 5 days measured on day 4; type: functional, organism-based; parameters: dose 200 mg/kg
Method in brief: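 Female Balb/C mice (10–12 weeks) infected ip on day 0 with ~800 T.b. brucei strain 221 (0.1 ml of 8 × 10³ parasites/ml in unsupplemented HMI-9; parasites grown to 10⁷/ml in supplemented HMI-9). Randomized to oral gavage of 200 mg/kg suspension or vehicle (20% ethanol/40% propylene glycol/10% PEG 400/30% PBS pH 7.4) on days 0–4. Parasitemia counted by hemocytometer in saphenous blood every third day from day 4.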

[32] = Drug level in mouse brain at 200 mg/kg, po after 24 hrs; conditions: read-out: Drug uptake
[33] = Ratio of drug level in brain to plasma in mouse at 200 mg/kg, po after 24 hrs
Mus musculus [34] = assay: Toxicity in mouse assessed as decreased movement at 2 to 8 mg/kg, iv measured after 30 seconds; type: organism-based; parameters: dose 2-8 mg/kg, route intravenous; conditions: in vivo, 0.5 min; method in brief: as §4
[35] = Cmax in mouse brain at 200 mg/kg, po
[36] = Ratio of plasma concentration mouse at 200 mg/kg, po to EC50 for Trypanosoma brucei; type: ADME, organism-based; parameters: dose 200 mg/kg, route oral; conditions: in vivo

EC50 (Trypanosoma brucei [1]) | Ratio [2] | half-life [4] | half-life [5] | solubility [6] | Ratio [7] | Stability (Mus musculus [9]) | Stability [10] | Stability [11] | Stability [12] | Stability [13] | Stability [14] | Stability [15] | SMILES | selectivity ratio [3] | hemolysis at 5 h, 10 µM [8] | Activity (BJ) | Activity (Raji) | Activity (HepG2) | Activity (HEK293) | other results
2400 nM | 1770 | 0.53 h | 40.9 h | 4.2 µM (≈ 1.64 µg/mL) | 1800 | Unstable | – | – | – | – | – | – | COCCCn1cnc2c(NCc3ccc(Cl)c(Cl)c3)nc(C#N)nc21 | > 10 | 0.7% | – | – | – | – | –
270 nM | – | 0.43 h | 25.7 h | 1 µM (≈ 0.412 µg/mL) | – | Unstable | Stable | Stable | Stable | Stable | Stable | Stable | Cc1cccc(C)c1-c1cccc(CNc2nc(C#N)nc3c2ncn3CCCO)c1 | > 20 | 1.1% | Non-toxic | Non-toxic | Non-toxic | Non-toxic | –
380 nM | 1900 | 1.08 h | 38.3 h | 16.1 µM (≈ 6.53 µg/mL) | 960 | Unstable | Stable | Stable | Stable | Stable | Stable | Stable | N#Cc1nc(NCc2ccc(Cl)c(Cl)c2)c2ncn(CCCCCO)c2n1 | > 20 | 0.7% | Non-toxic | Non-toxic | Non-toxic | Non-toxic | Ratio [16]: 1512; Stability (Mus musculus [17]): Unstable

SMILES | EC50 (Trypanosoma brucei [1]) | Ratio [2] | half-life [4] | half-life [5] | solubility [6] | Ratio [7] | Stability (Mus musculus [9]) | Stability [10] | Stability [11] | Stability [12] | Stability [13] | Stability [14] | Stability [15] | selectivity ratio [3] | hemolysis at 5 h, 10 µM [8] | Activity (BJ) | Activity (Raji) | Activity (HepG2) | Activity (HEK293) | other results
N#Cc1nc(NCc2ccc(Cl)c(Cl)c2)c2ncn(CCCC(F)(F)F)c2n1 | 530 nM | – | – | 177 h | 0.3 µM (≈ 0.129 µg/mL) | – | – | – | – | – | – | – | – | > 20 | 0.4% | – | – | – | – | Survival (Trypanosoma brucei [18]): 9.6 days; Stability [19]: Stable; Activity (Trypanosoma brucei [20]): inactive; Cmax [21]: 6 µM; Tmax [22]: 24 h; Activity (Mus musculus [23]): Non-toxic; t1/2 ([4]; mouse, microsomes): Stable; Tmax [24]: 4 h; Activity (Mus musculus [25]): Non-toxic; Activity (Mus musculus [26]): Non-toxic; Activity (Mus musculus [27]): Non-toxic; MTD [28]: 1000 mg/kg; Activity [29]: inactive; Ratio [30]: 10; Activity (Trypanosoma brucei [31]): inactive; concentration at 24 h [32]: 20 µM; Kp at 24 h [33]: 2; Activity (Mus musculus [34]): Non-toxic; Tmax [35]: 4 h; Ratio [36]: 20
